In series [1] the test system is LNCaP cells. The experiment in a line: In vitro competitive receptor binding assay. Type of series: cell-based. The conditions noted are these: pre-incubation with Ac-KCCYSL 1 hour, then KCC-TGX 30 minutes. The essentials: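 LNCaP cells were plated at 2×10⁴ cells/well for 12 h and PBS-washed. They were pre-incubated 1 h at 37°C with the HER2-targeting peptide at the indicated concentrations, then exposed to test conjugate for 30 min. Cells were washed, freeze-thaw lysed, NaOH-hydrolysed 1 h to release parent drug, and extracted with ethyl acetate using an internal standard. Drug was quantified by LC-MS/MS and normalised to BCA protein. n=3.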

Series [2] relates to LNCaP cells. The series is described as follows: Immunostaining of LNCaP cells with biotinylated peptides. It counts as binding. An outline of the steps:
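LNCaP cells were fixed in ice-cold acetone/methanol (1/1) for 10 min and blocked with 1% BSA for 1 h. Biotinylated peptide was applied for 1 h in TBST (0.1% Tween-20, 0.1 M Tris-Cl, pH 7.4). After washing, streptavidin-FITC was added for 20 min and nuclei were counterstained. Cells were imaged by fluorescence microscopy at 200x.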

The subject of series [3] is androgen response element (ARE-LUC) reporter in LNCaP cells. The experiment in a line: Androgen induced gene expression assay. The note with it: R1881 1.0 nM, 24 hours, compared with TGX-221. Type of series: cell-based. An outline of the steps: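 LNCaP cells in 6-well plates were transfected the next day with 1.0 μg ARE-LUC plasmid using Lipofectamine. After 24 h, medium was changed to RPMI-1640 with 2% FBS and 1.0 nM R1881, test compound was added, and cells were incubated 24 h. Cells were PBS-washed and lysed, and luciferase activity was normalised to BCA total protein. Mean ± SD, n=3.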

Series [4] has as its system LNCaP cells. The experiment in a line: Cytotoxicity assay. It counts as cell-based. The note with it: read-out: IC50 in LNCaP cells; LNCaP (PTEN-null), 72 hours, MTT assay. (In general: Formazan colour is commonly taken as a measure of viable cells.)
Series [5] relates to DU145 cells. The series is described as follows: Cytotoxicity assay. Type of series: cell-based. The note with it: read-out: IC50 in DU145 cells; DU145 (PTEN-wild), 72 hours, MTT assay. An outline of the steps: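 DU145 cells were seeded at 3×10³ cells/well, a lower density than LNCaP owing to fast growth. After 24 h, test compound was added and cells were incubated 72 h at 37°C. Relative cell number was measured by MTT. IC50 was obtained by fitting a concentration-response curve.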

In series [6] the test system is LNCaP cells. The series is described as follows: Androgen induced proliferation assay. Type of series: cell-based. The note with it: R1881-containing serum-free medium, 3 days, compared with TGX-221. The essentials:
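LNCaP cells were seeded 12 h before assay. Medium was switched to serum-free medium containing 1 nM R1881 (synthetic androgen), then test compound was added. After 72 h incubation, proliferation was read by Alamar Blue assay. Mean ± SD, n=3.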

The test system of series [7] is LNCaP cells. The series is described as follows: Cellular uptake study. It counts as cell-based. The conditions noted are these: 0.5 μM, 1 hour incubation.
Series [8] relates to PI3Kβ. The conditions noted are these: selectivity; cited from earlier work.

Turning to Ac-KCCYSL, the “uptake by LNCaP cells after pre-incubation with the HER2-specific ligand” value in series [1] was “significantly inhibited”.

With KCCYSL, in series [2] (C-terminus biotinylated peptide, 10 μM), the “binding on LNCaP cells (streptavidin-FITC staining)” value was “high-affinity binding”.

On to `Cc1cc(C(C)N(CCO)c2ccccc2)c2nc(N3CCOCC3)cc(=O)n2c1` (stereo not shown) [TGX-D1], for which, in series [3], the “inhibition of androgen-induced gene expression” value is reported as “comparable effects”. Besides, the IC50 – broadly, the midpoint of a concentration-inhibition curve – is 2.67 µM in series [4] and greater than 100 µM in series [5]. The “inhibition of androgen-induced cell proliferation” value in series [6] is “comparable effects”. Besides, in series [7], the “cellular uptake in LNCaP cells” value is recorded as “low uptake”.

Regarding `Cc1cc(C(C)Nc2ccccc2)c2nc(N3CCOCC3)cc(=O)n2c1` (stereo not shown) [TGX-221], in series [4], the concentration for half-maximal inhibition (IC50) came out at 1.07 µM. Besides, in series [8], the “inhibition effect on PI3Kβ over PI3Kα” value is “about 1000 fold”, the “inhibition effect on PI3Kβ over PI3Kγ” value was “about 1000 fold” and the “inhibition effect on PI3Kβ over PI3Kδ” value is given as roughly 20 fold. Besides, the IC50 in series [5] is greater than 100 µM.

Consider DPRATPGSK, for which the “fluorescence on LNCaP cells (streptavidin-FITC staining)” value in series [2] (control peptide, concentration increased to 100 μM (data not shown)) is “No significant fluorescence”.

Values taken from paper PMC3163154 (Molecular pharmaceutics, 2011).
